Measured values taken from ChEMBL document CHEMBL1137381, “Biarylpyrazole inverse agonists at the cannabinoid CB1 receptor: importance of the C-3 carboxamide oxygen/lysine3.28(192) interaction” (J Med Chem, 2006).

Tests used:
[1] = biological target: Cannabinoid receptor 1 (Rattus norvegicus) (UniProt P20272); experiment: Agonist activity against rat CB1 receptor expressed in superior cervical ganglion neurons assessed as increase in calcium ion current at 1 uM relative to control; assay type: functional, tissue-based
How it was run: (§1)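 Rat SCG neurons nuclear-injected with N-terminally HA-tagged rat CB1 cDNA (100 ng/µL) plus EGFP marker plasmid, incubated overnight. Whole-cell voltage-clamp at 24-26 °C. Ca²⁺ current measured 10 ms into step to +5 mV, preceded by 50 ms prepulse to +80 mV. Test drug superfused alone, diluted from 10 mM DMSO stock. Current increase expressed as % of control amplitude; paired t-test.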

Cannabinoid receptor 1 [2] = biological target: T1, Cannabinoid receptor 1 (Homo sapiens, UniProt P21554); experiment: biochemical; assay type: cell-based, HEK293
Cannabinoid receptor 1 [3] = biological target: T1, Cannabinoid receptor 1; experiment: biochemical; assay type: cell-based, HEK293; remark: listed apart in the source
Cannabinoid receptor 1 [4] = biological target: T1, Cannabinoid receptor 1; experiment: biochemical; assay type: cell-based, HEK293; remark: listed apart in the source
[5] = biological target: Cannabinoid receptor 1 (Rattus norvegicus) (UniProt P20272); experiment: Antagonist activity against rat CB1 receptor expressed in superior cervical ganglion neurons assessed as block of WIN-55212-2-elicited calcium ion current inhibition at 1 uM relative to control; assay type: functional, tissue-based; design: scale not given: the % may be the effect or the level left
How it was run: (§2)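 SCG neurons from rat, nuclear-injected with HA-tagged rat CB1 cDNA, recorded after overnight incubation by whole-cell patch clamp at room temperature. Ca²⁺ currents isolated with TEA/TTX external solution and NMDG/EGTA pipette solution. WIN55,212-2 (1 µM) coapplied with test compound. Inhibition of Ca²⁺ current expressed as % of control amplitude, taken 10 ms after the step to +5 mV.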

[6] = biological target: Cannabinoid receptor 1 (Rattus norvegicus) (UniProt P20272); experiment: Agonist activity against rat CB1 receptor expressed in superior cervical ganglion neurons assessed as increase in calcium ion current at 10 uM relative to control; assay type: functional, tissue-based; how it was run: as §1
[7] = biological target: Cannabinoid receptor 1 (Rattus norvegicus) (UniProt P20272); experiment: Antagonist activity against rat CB1 receptor expressed in superior cervical ganglion neurons assessed as block of WIN-55212-2-elicited calcium ion current inhibition at 10 uM relative to control; assay type: functional, tissue-based; design: scale not given: the % may be the effect or the level left; how it was run: as §2

T1 sequence (P21554 whole entry): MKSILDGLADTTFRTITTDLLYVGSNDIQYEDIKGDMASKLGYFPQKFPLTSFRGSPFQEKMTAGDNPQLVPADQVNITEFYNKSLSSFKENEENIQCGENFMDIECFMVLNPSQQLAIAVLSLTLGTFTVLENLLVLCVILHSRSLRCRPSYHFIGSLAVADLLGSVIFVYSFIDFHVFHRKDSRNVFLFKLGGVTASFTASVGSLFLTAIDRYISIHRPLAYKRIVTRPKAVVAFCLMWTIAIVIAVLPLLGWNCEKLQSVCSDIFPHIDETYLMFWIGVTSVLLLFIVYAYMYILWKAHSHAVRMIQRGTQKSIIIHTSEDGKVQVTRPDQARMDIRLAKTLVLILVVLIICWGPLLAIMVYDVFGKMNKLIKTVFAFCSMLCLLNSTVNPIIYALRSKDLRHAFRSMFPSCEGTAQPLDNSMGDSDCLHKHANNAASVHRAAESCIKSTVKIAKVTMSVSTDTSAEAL
Chain of Cannabinoid receptor 1 (Rattus norvegicus) (P20272 whole entry, the tested form may be a part): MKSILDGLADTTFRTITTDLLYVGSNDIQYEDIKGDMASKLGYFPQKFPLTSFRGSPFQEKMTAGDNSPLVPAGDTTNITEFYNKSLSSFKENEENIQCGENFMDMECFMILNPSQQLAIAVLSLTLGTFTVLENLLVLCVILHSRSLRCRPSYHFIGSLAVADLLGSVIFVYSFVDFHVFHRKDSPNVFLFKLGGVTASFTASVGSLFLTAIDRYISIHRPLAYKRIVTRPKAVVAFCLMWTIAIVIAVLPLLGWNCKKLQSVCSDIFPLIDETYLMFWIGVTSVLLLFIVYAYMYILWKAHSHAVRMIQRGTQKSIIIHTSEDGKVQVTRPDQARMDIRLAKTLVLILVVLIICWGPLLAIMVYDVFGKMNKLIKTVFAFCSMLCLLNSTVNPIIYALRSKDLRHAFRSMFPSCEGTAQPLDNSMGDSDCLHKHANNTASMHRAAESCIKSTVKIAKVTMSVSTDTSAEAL

Row | Compound | Activity [1] | Ki (Cannabinoid receptor 1 [2]) | Ki (Cannabinoid receptor 1 [3]) | Ki (Cannabinoid receptor 1 [4]) | Activity [5] | Activity [6] | Activity [7]
1 | Cc1c(C(=O)c2cccc3ccccc23)c2cccc3c2n1[C@H](CN1CCOCC1)CO3 | 47.1% |  |  |  |  |  | 
2 | Cc1c(/C=C/N2CCCCC2)nn(-c2ccc(Cl)cc2Cl)c1-c1ccc(Cl)cc1 | 3.2% | 258 nM | 213 nM | 223 nM | -2.5% | 13.9% | 0.7%
3 | Cc1c(/C=C/C2CCCCC2)nn(-c2ccc(Cl)cc2Cl)c1-c1ccc(Cl)cc1 | 8.6% | 85 nM | 31.3 nM | 60 nM | 28.1% |  | 
4 | Cc1c(/C=N/N2CCCCC2)nn(-c2ccc(Cl)cc2Cl)c1-c1ccc(Cl)cc1 | 11.5% | 57 nM | 17 nM | 19 nM | 2.6% |  | 
5 | Cc1c(C(=O)N(C)C2CCCCC2)nn(-c2ccc(Cl)cc2Cl)c1-c1ccc(Cl)cc1 | 26.1% | 54 nM | 30 nM | 107 nM | -4.5% | 23.9% | -7%
6 | Cc1c(C(=O)NC2CCCCC2)nn(-c2ccc(Cl)cc2Cl)c1-c1ccc(Cl)cc1 | 35.2% | 5 nM | 1.8 nM | 3.7 nM | -3.8% |  | 
7 | Cc1c(C(=O)NN2CCCCC2)nn(-c2ccc(Cl)cc2Cl)c1-c1ccc(Cl)cc1 | 46.6% |  |  |  | -4.8% |  | 
